Results on four compounds are retold here after ChEMBL document CHEMBL1123351, “Synthesis and pharmacological evaluation of some 6-substituted 7-methyl-1,4-dioxa-7-azaspiro[4.5]decanes as potential dopamine agonists” (1986).

Holding throughout (type): functional
Test [1] relates to Felis catus. As to the kind of experiment: Compound was tested in vivo for dopamine agonist activity in the cat cardioaccelerator nerve assay. The note with it: read-out: ID50 (the source's name). The gist of the method: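 Cats anesthetized with pentobarbital sodium 30 mg/kg injected into the thoracic cavity. Compounds given intravenously at doses spaced 0.33 log intervals apart, with N = 3 per dose. Inhibition of cardioaccelerator nerve response measured.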

Test [2] has as its system Rattus norvegicus. The test is described as follows: Compound was tested in vivo for dopamine agonist activity in the rat rotation assay after intravenous administration at the dose 1.38 (umol/kg).
Test [3] concerns Rattus norvegicus. The test is described as follows: Compound was tested in vivo for dopamine agonist activity in the rat rotation assay after intravenous administration at the 4.60 (umol/kg) dose.
Test [4] relates to Rattus norvegicus. The test is described as follows: Compound was tested in vivo for dopamine agonist activity in the rat rotation assay after intravenous administration at dose 0.46 (umol/kg).
Test [5] concerns Rattus norvegicus. The test is described as follows: Compound was tested in vivo for dopamine agonist activity in the rat rotation assay after intravenous administration at dose 3.5 (umol/kg).

SMILES strings stand for the structures. Where only a bound is given, the exact number is not on record here.

As to `CN1CCc2cccc3c2[C@H]1Cc1ccc(O)c(O)c1-3` [APOMORPHINE], the ED50 in test [1] was 0.0348 µmol/kg.
By Inhibition is commonly meant the change of the read-out against control, counted positive when it falls. `CN1CCCC2(OCCO2)C1Cc1ccccc1` (stereo not drawn): the values for the Inhibition in test [2], in test [3] and in test [4] were 18%, 36% and 22%, respectively. Further, the ED50 in test [1] is over 4 µmol/kg.
In the case of `CN1CCCC2(OCCO2)C1Cc1c[nH]c2ccccc12` (stereo not drawn), the Inhibition in test [5] came out at 32%. Further, the ED50 in test [1] was over 4 µmol/kg.
As for `CN1CCCC2(OCCO2)C1Cc1cccc2[nH]ccc12` (stereo not drawn), the ED50 in test [1] is 0.095 µmol/kg.
